# Measured values of several laboratories.
# Protocols differ between the studies behind these lines.
# Read-out: enzyme activity
# Action: inhibitor
# EGFR: Epidermal growth factor receptor (EGFR, Homo sapiens, UniProt P00533)
# EGFR L858R/T790M: Epidermal growth factor receptor (EGFR, Homo sapiens, UniProt P00533, L858R/T790M)
# EGFR L858R: Epidermal growth factor receptor (EGFR, Homo sapiens, UniProt P00533, L858R)
SMILES,target,assay,conditions,IC50 [nM]
Oc1ncnc2cc(Nc3nc(-c4ccc(Br)cc4)cs3)ccc12,EGFR,ELISA,,4.96
CCN(CC)CCCn1cccc1/C=N/NC(=O)Nc1cc2c(Nc3ccc(F)c(Cl)c3)ncnc2cc1O[C@H]1CCOC1,EGFR,,,0.5
Cc1ccc(-c2csc(Nc3ccc4c(O)ncnc4c3)n2)cc1,EGFR,ELISA,,8.59
Fc1ccc(-c2n[nH]cc2C=NNc2ccnc3cc(Cl)ccc23)cc1,EGFR,mobility shift,,73000
C=CC(=O)Nc1cc(Nc2nccc(-c3cn(C4CC4)c4ccccc34)n2)c(OC)cc1N(C)CCN(C)C,"Epidermal growth factor receptor (EGFR, Homo sapiens, UniProt P00533, G719D)",TR-FRET,,54.1
C=CC(=O)Nc1cc(Nc2nc(N3CCc4sccc4C3)c3cccnc3n2)c(OC)cc1N1CCC(N(C)C)CC1,EGFR L858R/T790M,ELISA,,349
Oc1ncnc2cc(Nc3nc(-c4ccccc4)cs3)ccc12,EGFR,ELISA,,10
O=C1c2c(O)cc(O)cc2OC(c2ccc(O)c(O)c2)C1O (stereo not shown),EGFR,radiometric,,29000
C=C(Cl)C(=O)Nc1cc(Nc2nc(Nc3cnn(C)c3)c3sccc3n2)c(OC)cc1N1CCN(C)CC1,EGFR L858R/T790M,ELISA,,173
CCN(CC)C/C=N/NC(=O)Nc1cc2c(Nc3ccc(F)c(Cl)c3)ncnc2cc1O[C@H]1CCOC1,EGFR L858R/T790M,,,13.2
CC(C)Cc1ccc(-c2nn(-c3ccc(S(C)(=O)=O)cc3)cc2/C=N/N=c2\[nH]c(-c3ccc([N+](=O)[O-])cc3)cs2)cc1,EGFR L858R,,,114
COc1cc2ncnc(Nc3ccc(F)c(Cl)c3)c2cc1NC(=O)N/N=C/c1cccn1CCCN(C)C,EGFR L858R/T790M,,,24.3
COCCOc1cc2ncnc(Nc3ccc(OCCn4ccnc4[N+](=O)[O-])c(Cl)c3)c2cc1OCCOC,EGFR,FRET,,230
Oc1ncnc2cc(Nc3nc(-c4ccc(Cl)cc4)cs3)ccc12,EGFR,ELISA,,4.81
COc1cc2ncnc(Nc3ccccc3)c2cc1OC,EGFR,mobility shift,,14
CCC(=O)Nc1cc(Nc2nc(N3CCc4sccc4C3)c3cccnc3n2)c(OC)cc1N1CCSCC1,EGFR,ELISA,,> 1000
C=CC(=O)Nc1cc(Nc2nccc(Nc3cc(Cl)c(F)cc3C(C)(C)O)n2)c(OC)cc1N1CC[C@@H](N(C)C)C1,EGFR,,with preincubation,226
C=C(Cl)C(=O)Nc1cc(Nc2nc(Nc3cnn(C)c3)c3sccc3n2)c(OC)cc1N(C)CCN(C)C,EGFR L858R/T790M,ELISA,,5.9
O=C(N/N=C/CN1CCCCC1)Nc1cc2c(Nc3ccc(F)c(Cl)c3)ncnc2cc1O[C@H]1CCOC1,EGFR,,,0.1
COc1ccc(-c2csc(Nc3ccc4c(O)ncnc4c3)n2)cc1,EGFR,ELISA,,10.1
OCc1ccc(Nc2ccc3ncnc(Nc4cccc(C(F)(F)F)c4)c3c2)cc1,EGFR,radiometric,,8.67
O=C(N/N=C/CN1CCOCC1)Nc1cc2c(Nc3ccc(F)c(Cl)c3)ncnc2cc1O[C@H]1CCOC1,EGFR,,,1.5
C=C(Cl)C(=O)Nc1cc(Nc2nc(N3CCOCC3)c3sccc3n2)c(OC)cc1N(C)CCN(C)C,EGFR,ELISA,,> 1000
CN1CCN(C/C=N/NC(=O)Nc2cc3c(Nc4ccc(F)c(Cl)c4)ncnc3cc2O[C@H]2CCOC2)CC1,EGFR,,,1.8
C=C(Cl)C(=O)Nc1cc(Nc2nc(N3CCc4sccc4C3)c3sccc3n2)c(OC)cc1N(C)CCN(C)C,"Epidermal growth factor receptor (EGFR, Homo sapiens, UniProt P00533, C797S/L858R/T790M)",ELISA,,> 1000
COc1cc2c(Nc3ccc(OCCn4ccnc4[N+](=O)[O-])c(Cl)c3)ncnc2cc1OCCCN1CCOCC1,EGFR,FRET,,190
CN(C)C/C=N/NC(=O)Nc1cc2c(Nc3ccc(F)c(Cl)c3)ncnc2cc1O[C@H]1CCOC1,EGFR,,,0.2
COc1ccc(-c2nn(-c3ccc(S(C)(=O)=O)cc3)cc2/C=N/N=c2\[nH]c(-c3ccc(Br)cc3)cs2)cc1,EGFR L858R,,,36
COc1cccc(CNc2ncnc3cc(Cl)ccc23)c1,EGFR,mobility shift,,1700
COc1cc2ncnc(Nc3ccc(F)c(Cl)c3)c2cc1NC(=O)N/N=C/c1cccn1CCN(C)C,EGFR,,,0.1
COc1ccc(-c2nn(-c3ccc(S(C)(=O)=O)cc3)cc2C=N/N=c2\[nH]c(-c3ccc([N+](=O)[O-])cc3)cs2)cc1,EGFR L858R/T790M,,,80
